Measured values: ChEMBL document CHEMBL3877308, “Design, synthesis and in vitro biological evaluation of oligopeptides targeting E. coli type I signal peptidase (LepB)” (Bioorg Med Chem, 2017)
Values after ≈ are worked out from the molar mass of the structure shown.

How the values were obtained:
[1] = target: Signal peptidase I (Escherichia coli K-12) (UniProt P00803); experiment: Inhibition of full length Escherichia coli His6-tagged LepB expressed in Escherichia coli C43(DE3) at 100 uM using dabcyl-VEVGGTATAGAFSRPGLE-(EDANS) as substrate preincubated for 10 mins followed by substrate addition measured for 2 hrs by FRET assay relative to control
How it was run: (§1)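 Enzyme came from the membrane fraction, extracted with 1% reduced Triton X-100 and purified by metal-chelation chromatography in 0.5% detergent. FRET pair was dabcyl acceptor and EDANS donor. EcLepB (final about 50 nM) was pre-incubated with compound 10 min at 22 °C. Reaction was then run with 8 µM substrate, following the linear fluorescence increase at 22 °C for 2 h.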

[2] = target: Signal peptidase I (Escherichia coli K-12) (UniProt P00803); experiment: Inhibition of full length Escherichia coli His6-tagged LepB expressed in Escherichia coli C43(DE3) assessed as residual activity at 0.039 uM using dabcyl-VEVGGTATAGAFSRPGLE-(EDANS) as substrate preincubated for 10 mins followed by substrate addition measured for 2 hrs by FRET assay relative to control; how it was run: as §1
Pseudomonas aeruginosa [3] = experiment: Antibacterial activity against wild type Pseudomonas aeruginosa PAO750 harboring efflux defective mutant after 16 to 20 hrs by broth microdilution assay; format: functional
How it was run: (§2)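 Broth microdilution MIC in cation-adjusted Mueller-Hinton II medium, following EUCAST and CLSI guidelines; tested on a panel of Gram-negative strains plus S. aureus ATCC 29213 (wild-type).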

[4] = target: Signal peptidase I (Escherichia coli K-12) (UniProt P00803); experiment: Inhibition of full length Escherichia coli His6-tagged LepB expressed in Escherichia coli C43(DE3) assessed as residual activity at 1.25 uM using dabcyl-VEVGGTATAGAFSRPGLE-(EDANS) as substrate preincubated for 10 mins followed by substrate addition measured for 2 hrs by FRET assay relative to control; how it was run: as §1
Escherichia coli [5] = experiment: Antibacterial activity against Escherichia coli CH3130 harboring tolC deletion mutant after 16 to 20 hrs by broth microdilution assay; format: functional; how it was run: as §2
[6] = target: Signal peptidase I (Escherichia coli K-12) (UniProt P00803); experiment: Inhibition of full length Escherichia coli His6-tagged LepB expressed in Escherichia coli C43(DE3) assessed as residual activity at 0.01 uM using dabcyl-VEVGGTATAGAFSRPGLE-(EDANS) as substrate preincubated for 10 mins followed by substrate addition measured for 2 hrs by FRET assay relative to control; how it was run: as §1
Acinetobacter baumannii = experiment: Antibacterial activity against wild type Acinetobacter baumannii ATCC 19606 after 16 to 20 hrs by broth microdilution assay; format: functional
How it was run: (§3)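 MIC by broth microdilution in cation-adjusted Mueller-Hinton II medium, following EUCAST and CLSI guidelines; panel of Gram-negative strains plus S. aureus ATCC 29213.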

Signal peptidase I = Signal peptidase I (Escherichia coli K-12, UniProt P00803); experiment: Inhibition of full length Escherichia coli His6-tagged LepB expressed in Escherichia coli C43(DE3) using dabcyl-VEVGGTATAGAFSRPGLE-(EDANS) as substrate preincubated for 10 mins followed by substrate addition measured for 2 hrs by FRET assay
How it was run: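 Enzyme extracted from the membrane fraction with 1% reduced Triton X-100 and purified by metal-chelation chromatography in 0.5% detergent. Enzyme (final ~50 nM) was pre-incubated with compound for 10 min at 22 °C. The linear rise in EDANS donor fluorescence (dabcyl acceptor) was then followed at 22 °C for 2 h. IC50 came from non-linear regression of sigmoidal rate-versus-concentration curves.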

[7] = Cytotoxicity against human HepG2 cells assessed as reduction in cell viability after 72 hrs by fluorescein diacetate dye based fluorometric microculture assay; format: toxicity
How it was run: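 FMCA on HepG2 cells read at 72 h. Survival index (%) is fluorescence in test wells as percent of control cultures, with blank values subtracted. IC50 was obtained by non-linear regression of log concentration-effect curves.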

[8] = target: Signal peptidase I (Escherichia coli K-12) (UniProt P00803); experiment: Inhibition of full length Escherichia coli His6-tagged LepB expressed in Escherichia coli C43(DE3) assessed as residual activity at 0.313 uM using dabcyl-VEVGGTATAGAFSRPGLE-(EDANS) as substrate preincubated for 10 mins followed by substrate addition measured for 2 hrs by FRET assay relative to control; how it was run: as §1
[9] = target: Signal peptidase I (Escherichia coli K-12) (UniProt P00803); experiment: Inhibition of full length Escherichia coli His6-tagged LepB expressed in Escherichia coli C43(DE3) assessed as residual activity at 0.02 uM using dabcyl-VEVGGTATAGAFSRPGLE-(EDANS) as substrate preincubated for 10 mins followed by substrate addition measured for 2 hrs by FRET assay relative to control; how it was run: as §1
[10] = Hemolytic activity against human RBC at 100 uM after 45 mins by spectrophotometric method relative to control; format: ADME, cell-based, Erythrocyte; settings: red blood cells (RBC), read-out: Activity
How it was run: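 Hemolysis was tested using red blood cells from heparinized human blood.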

Staphylococcus aureus = experiment: Antibacterial activity against wild type Staphylococcus aureus ATCC 29213 after 16 to 20 hrs by broth microdilution assay; format: functional; how it was run: as §3
Pseudomonas aeruginosa [11] = experiment: Antibacterial activity against wild type Pseudomonas aeruginosa PAO1 after 16 to 20 hrs by broth microdilution assay; format: functional; how it was run: as §3
[12] = target: Signal peptidase I (Escherichia coli K-12) (UniProt P00803); experiment: Inhibition of full length Escherichia coli His6-tagged LepB expressed in Escherichia coli C43(DE3) assessed as residual activity at 0.156 uM using dabcyl-VEVGGTATAGAFSRPGLE-(EDANS) as substrate preincubated for 10 mins followed by substrate addition measured for 2 hrs by FRET assay relative to control; how it was run: as §1
[13] = target: Signal peptidase I (Escherichia coli K-12) (UniProt P00803); experiment: Inhibition of full length Escherichia coli His6-tagged LepB expressed in Escherichia coli C43(DE3) assessed as residual activity at 0.625 uM using dabcyl-VEVGGTATAGAFSRPGLE-(EDANS) as substrate preincubated for 10 mins followed by substrate addition measured for 2 hrs by FRET assay relative to control; how it was run: as §1
Klebsiella pneumoniae = experiment: Antibacterial activity against wild type Klebsiella pneumoniae […] after 16 to 20 hrs by broth microdilution assay; format: functional; how it was run: as §3
Escherichia coli [14] = experiment: Antibacterial activity against Escherichia coli D22 harboring lpxC mutant after 16 to 20 hrs by broth microdilution assay; format: functional; how it was run: as §2
[15] = target: Signal peptidase I (Escherichia coli K-12) (UniProt P00803); experiment: Inhibition of full length Escherichia coli His6-tagged LepB expressed in Escherichia coli C43(DE3) assessed as residual activity at 2.5 uM using dabcyl-VEVGGTATAGAFSRPGLE-(EDANS) as substrate preincubated for 10 mins followed by substrate addition measured for 2 hrs by FRET assay relative to control; how it was run: as §1
[16] = target: Signal peptidase I (Escherichia coli K-12) (UniProt P00803); experiment: Inhibition of full length Escherichia coli His6-tagged LepB expressed in Escherichia coli C43(DE3) assessed as residual activity at 0.078 uM using dabcyl-VEVGGTATAGAFSRPGLE-(EDANS) as substrate preincubated for 10 mins followed by substrate addition measured for 2 hrs by FRET assay relative to control; how it was run: as §1
[17] = target: Signal peptidase I (Escherichia coli K-12) (UniProt P00803); experiment: Inhibition of full length Escherichia coli His6-tagged LepB expressed in Escherichia coli C43(DE3) assessed as residual activity at 5 uM using dabcyl-VEVGGTATAGAFSRPGLE-(EDANS) as substrate preincubated for 10 mins followed by substrate addition measured for 2 hrs by FRET assay relative to control; how it was run: as §1
[18] = target: Signal peptidase I (Escherichia coli K-12) (UniProt P00803); experiment: Inhibition of full length Escherichia coli His6-tagged LepB expressed in Escherichia coli C43(DE3) assessed as residual activity at 10 uM using dabcyl-VEVGGTATAGAFSRPGLE-(EDANS) as substrate preincubated for 10 mins followed by substrate addition measured for 2 hrs by FRET assay relative to control; how it was run: as §1
Escherichia coli [19] = experiment: Antibacterial activity against wild type Escherichia coli ATCC 25922 after 16 to 20 hrs by broth microdilution assay; format: functional; how it was run: as §3
[20] = target: Signal peptidase I (Escherichia coli K-12) (UniProt P00803); experiment: Inhibition of full length Escherichia coli His6-tagged LepB expressed in Escherichia coli C43(DE3) assessed as residual activity at 0.002 uM using dabcyl-VEVGGTATAGAFSRPGLE-(EDANS) as substrate preincubated for 10 mins followed by substrate addition measured for 2 hrs by FRET assay relative to control; how it was run: as §1

Chain of Signal peptidase I (Escherichia coli K-12) (P00803 whole entry): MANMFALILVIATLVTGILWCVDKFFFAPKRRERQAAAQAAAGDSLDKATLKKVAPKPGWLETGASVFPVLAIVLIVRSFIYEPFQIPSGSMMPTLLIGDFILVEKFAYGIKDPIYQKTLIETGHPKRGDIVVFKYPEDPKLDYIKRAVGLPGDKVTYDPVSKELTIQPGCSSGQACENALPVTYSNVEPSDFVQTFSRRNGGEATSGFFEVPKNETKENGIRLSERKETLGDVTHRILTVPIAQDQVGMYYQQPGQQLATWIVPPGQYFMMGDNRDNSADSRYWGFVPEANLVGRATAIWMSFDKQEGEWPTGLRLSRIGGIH
Chain of Signal peptidase I (P00803 whole entry): as above

CC(=O)N1CCC[C@H]1C(=O)N[C@H](C(=O)N[C@@H](C)C(=O)N[C@@H](CC(N)=O)C(=O)N[C@@H](C)C(=O)C(=O)NCc1cccc2ccccc12)[C@H](C)O
inhibition [1]: 32.3%

CCCCCCCCCC(=O)N1CCC[C@H]1C(=O)N[C@H](C(=O)N[C@@H](C)C(=O)N[C@@H](CC(N)=O)C(=O)N[C@@H](C)C(=O)O)[C@H](C)O
inhibition [1]: 38%

CC(=O)N[C@@H](C)C(=O)N[C@@H](CC(N)=O)C(=O)N[C@@H](C)C(=O)C(=O)NC(C)(C)C
inhibition [1]: 13.3%

CC(=O)N[C@@H](C)B1O[C@@H]2C[C@@H]3C[C@@H](C3(C)C)[C@]2(C)O1
inhibition [1]: 18%

CC(=O)N[C@@H](C)C(=O)N[C@@H](CC(N)=O)C(=O)N[C@@H](C)C(=O)C(=O)NCc1cccc2ccccc12
inhibition [1]: 26.6%

CCCCCCCCCC(=O)N1CCC[C@H]1C(=O)N[C@H](C(=O)N[C@@H](C)C(=O)N[C@@H](CC(N)=O)C(=O)N[C@@H](C)C(=O)C(=O)NCc1cccc2ccccc12)[C@H](C)O
inhibition [1]: 14.4%

CC(=O)N[C@@H](C)C(=O)C(=O)NCc1cccc2ccccc12
inhibition [1]: 31%

CCCCCCc1ccc(-c2ccc(C(=O)N3CCC[C@H]3C(=O)N[C@H](C(=O)N[C@@H](C)C(=O)N[C@@H](CC(N)=O)C(=O)N[C@@H](C)B(O)O)[C@H](C)O)cc2)cc1
Activity [2]: 97%
MIC (Pseudomonas aeruginosa [3]): > 64 µg/mL
Activity [4]: 16.8%
MIC (Escherichia coli [5]): > 64 µg/mL
Activity [6]: 97.1%
MIC (Acinetobacter baumannii): > 64 µg/mL
IC50 (Signal peptidase I): 230 nM
IC50 at 72 h [7]: > 64000 nM
Activity [8]: 38.4%
Activity [9]: 97.9%
hemolysis at 0.75 h, 100 µM [10]: 1.1%
MIC (Staphylococcus aureus): 4 µg/mL (≈ 5.43 µM)
MIC (Pseudomonas aeruginosa [11]): > 64 µg/mL
Activity [12]: 62.6%
Activity [13]: 33.5%
MIC (Klebsiella pneumoniae): > 64 µg/mL
MIC (Escherichia coli [14]): > 64 µg/mL
Activity [15]: 7.49%
Activity [16]: 95.5%
Activity [17]: 4.71%
Activity [18]: 7.23%
MIC (Escherichia coli [19]): > 64 µg/mL
inhibition [1]: > 50%

CC(=O)N1CCC[C@H]1C(=O)N[C@H](C(=O)N[C@@H](C)C(=O)N[C@@H](CC(N)=O)C(=O)N[C@@H](C)C(=O)C(=O)NC(C)(C)C)[C@H](C)O
inhibition [1]: 22.5%

CCCCCCCCCC(=O)N1CCC[C@H]1C(=O)N[C@H](C(=O)N[C@@H](C)C(=O)N[C@@H](CC(N)=O)C(=O)N[C@@H](C)C(=O)C(=O)NC(C)(C)C)[C@H](C)O
inhibition [1]: 31.5%

CCCCCCCCCC(=O)N1CCC[C@H]1C(=O)N[C@H](C(=O)N[C@@H](C)C(=O)N[C@@H](CC(N)=O)C(=O)N[C@@H](C)C(=O)N1CCC[C@H]1C(=O)NC)[C@H](C)O
inhibition [1]: 31.3%

CNC(=O)[C@@H]1CCCN1C(=O)[C@H](C)NC(=O)[C@H](CC(N)=O)NC(=O)[C@H](C)NC(=O)[C@@H](NC(=O)[C@@H]1CCCN1C(C)=O)[C@H](C)O
inhibition [1]: 35.8%

CC(=O)N1CCC[C@H]1C(=O)N[C@H](C(=O)N[C@@H](C)C(=O)N[C@@H](CC(N)=O)C(=O)N[C@@H](C)B1O[C@@H]2C[C@@H]3C[C@@H](C3(C)C)[C@]2(C)O1)C(C)O (single isomer, unassigned)
inhibition [1]: 26%

CCCCc1ccc(-c2ccc(C(=O)N[C@@H](CCN)C(=O)N[C@H](C(=O)N[C@@H](C)C(=O)N[C@@H](CCCCN)C(=O)N[C@@H](C)B3O[C@@H]4C[C@@H]5C[C@@H](C5(C)C)[C@]4(C)O3)[C@H](C)O)cc2)cc1
Activity [2]: 80.2%
MIC (Pseudomonas aeruginosa [3]): 8 µg/mL (≈ 9.3 µM)
Activity [20]: 98.2%
Activity [4]: 0.522%
MIC (Escherichia coli [5]): 4 µg/mL (≈ 4.65 µM)
Activity [6]: 86.8%
MIC (Acinetobacter baumannii): 32 µg/mL (≈ 37.2 µM)
IC50 (Signal peptidase I): 110 nM
IC50 at 72 h [7]: 12500 nM
Activity [8]: 18.9%
hemolysis at 0.75 h, 100 µM [10]: 12.8%
MIC (Staphylococcus aureus): < 0.125 µg/mL
MIC (Pseudomonas aeruginosa [11]): 32 µg/mL (≈ 37.2 µM)
Activity [12]: 25.3%
Activity [13]: 6.98%
MIC (Klebsiella pneumoniae): 2 µg/mL (≈ 2.33 µM)
MIC (Escherichia coli [14]): 1 µg/mL (≈ 1.16 µM)
Activity [15]: 3.33%
Activity [16]: 72.7%
Activity [17]: 0.501%
Activity [18]: -0.117%
MIC (Escherichia coli [19]): 8 µg/mL (≈ 9.3 µM)
